Results on six compounds are retold here after ChEMBL document CHEMBL2346596, “Spirocyclic β-site amyloid precursor protein cleaving enzyme 1 (BACE1) inhibitors: from hit to lowering of cerebrospinal fluid (CSF) amyloid β in a higher species” (J Med Chem, 2013).

The subject of data set [1] is Plasma. The data set can be described thus: Free plasma concentration in mouse at 10 mg/kg, po after 4 hrs. Type of data set: ADME, organism-based. Also on record: dose 10 mg/kg, route oral. The following applies: in vivo.
A short description of data set [2]: Clearance in mouse at 3 mg/kg, iv and 10 mg/kg, po. The format is ADME, organism-based. As to conditions: in vivo.
The subject of data set [3] is Plasma. The data set can be described thus: Free plasma concentration in mouse at 10 mg/kg, po after 1 hr. Type of data set: ADME, organism-based. Set-up: dose 10 mg/kg, route oral. As to conditions: in vivo.
Data set [4] can be described thus: Clearance in mouse liver microsomes at 1 uM after 20 mins by LC-MS/MS analysis in presence of NADPH. Type of data set: ADME, Microsome. (In general: Microsomes from liver hold many membrane-bound enzymes, among them those of drug oxidation.)
A short description of data set [5]: Oral bioavailability in mouse at 10 mg/kg. The following applies: in vivo. Type of data set: ADME, organism-based.
In data set [6] the test system is Brain. The data set can be described thus: Free drug level in mouse brain at 10 mg/kg, po after 4 hrs. Type of data set: ADME, organism-based. Set-up: dose 10 mg/kg, route oral. As to conditions: in vivo.
The nature of data set [7]: Unbound brain-to-plasma concentration ratio in mouse at 10 mg/kg, po after 4 hrs. Type of data set: ADME, organism-based. Also on record: dose 10 mg/kg, route oral. The following applies: brain and plasma (unbound), read-out: K(p,uu,brain).
Data set [8] can be described thus: Unbound brain-to-plasma concentration ratio in mouse at 10 mg/kg, po after 1 hr. Type of data set: ADME, organism-based. Also on record: dose 10 mg/kg, route oral. As to conditions: brain and plasma (unbound), read-out: K(p,uu,brain).
Data set [9] relates to Brain. As to the kind of experiment: Free drug level in mouse brain at 10 mg/kg, po after 1 hr. Type of data set: ADME, organism-based. Set-up: dose 10 mg/kg, route oral. As to conditions: in vivo.
Data set [10] in a line: Clearance in rat liver microsomes at 1 uM after 20 mins by LC-MS/MS analysis in presence of NADPH. Type of data set: ADME, Microsome.
Data set [11] in a line: Clearance in cynomolgus monkey liver microsomes at 1 uM after 20 mins by LC-MS/MS analysis in presence of NADPH. The format is ADME, Macaca fascicularis, Microsome.
Data set [12] can be described thus: Drug uptake in Hartley guinea pig CSF at 150 mg/kg, po formulated with 0.5% HPMC/0.5% Tween 80 after 5 hrs. Set-up: dose 150 mg/kg, route oral. Type of data set: ADME, organism-based, Cavia porcellus, Cerebrospinal fluid. As to conditions: read-out: Drug uptake. Put shortly:
(§1)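 Male Hartley guinea pigs, 6–8 per group, were dosed orally at 4–5 mL/kg and euthanized with intraperitoneal euthasol at set times. CSF (40–100 μL) was collected post-mortem by cisterna magna puncture into tubes containing 10% BSA, then snap-frozen for analysis. Drug concentration was determined in the CSF; plasma and brain were also sampled.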

Data set [13] in a line: Free plasma concentration in Hartley guinea pig at 150 mg/kg, po formulated with 0.5% HPMC/0.5% Tween 80 after 5 hrs. Type of data set: ADME, organism-based, Cavia porcellus. Also on record: dose 150 mg/kg, route oral. As to conditions: in vivo. A digest of the protocol: (§2)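 Male Sprague–Dawley rats or male Hartley guinea pigs (6−8 weeks, 250−350 g), 6−8 per group, given vehicle or compound orally at 4−5 mL/kg. At set times after dosing, rats were killed by CO₂ and guinea pigs by ip euthasol (250 mg/kg). Plasma came from cardiac-puncture blood in EDTA. CSF was taken by cisterna magna puncture into 10% BSA and snap frozen.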

A short description of data set [14]: Drug uptake in Hartley guinea pig CSF at 75 mg/kg, po formulated with 0.5% HPMC/0.5% Tween 80 after 5 hrs. Type of data set: ADME, organism-based, Cavia porcellus, Cerebrospinal fluid. Set-up: dose 75 mg/kg, route oral. As to conditions: read-out: Drug uptake. A digest of the protocol: as §2
Data set [15] in a line: Free drug level in Hartley guinea pig brain at 75 mg/kg, po formulated with 0.5% HPMC/0.5% Tween 80 after 5 hrs. The format is ADME, organism-based, Cavia porcellus. Set-up: dose 75 mg/kg, route oral. The following applies: in vivo. A digest of the protocol:
as §2

Data set [16] can be described thus: Unbound brain-to-plasma concentration ratio in Hartley guinea pig at 75 mg/kg, po formulated with 0.5% HPMC/0.5% Tween 80 after 5 hrs. Type of data set: ADME, organism-based, Cavia porcellus. Set-up: dose 75 mg/kg, route oral. As to conditions: read-out: K(p,uu,brain).
Data set [17] is described as follows: Clearance in human liver microsomes at 1 uM after 20 mins by LC-MS/MS analysis in presence of NADPH. Type of data set: ADME, Microsome.
Data set [18] is described as follows: Free plasma concentration in Hartley guinea pig at 75 mg/kg, po formulated with 0.5% HPMC/0.5% Tween 80 after 5 hrs. The format is ADME, organism-based, Cavia porcellus. Also on record: dose 75 mg/kg, route oral. The following applies: in vivo. A digest of the protocol:
(§3)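 Male Hartley guinea pigs, 6−8 weeks, 250−350 g, 6−8 per group, given a single oral dose or vehicle at 4−5 mL/kg. Euthanized with euthasol 250 mg/kg ip at set times. Whole blood was taken post-mortem by cardiac puncture into EDTA and centrifuged at 4 °C. Plasma was stored at −20 °C for drug analysis.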

Data set [19] can be described thus: Clearance in guinea pig liver microsomes at 1 uM after 20 mins by LC-MS/MS analysis in presence of NADPH. The format is ADME, Cavia porcellus, Microsome. The following applies: read-out: CLH.
A short description of data set [20]: Drug uptake in Hartley guinea pig CSF at 150 mg/kg, po formulated with 40/10/50 PEG/ethanol/H2O after 3 hrs. The format is ADME, organism-based, Cavia porcellus, Cerebrospinal fluid. Also on record: dose 150 mg/kg, route oral. The following applies: read-out: Drug uptake. Put shortly:
as §1

Data set [21] can be described thus: Free plasma concentration in Hartley guinea pig at 50 mg/kg, po formulated with 40/10/50 PEG/ethanol/H2O after 3 hrs. Type of data set: ADME, organism-based, Cavia porcellus. Set-up: dose 50 mg/kg, route oral. The following applies: in vivo. A digest of the protocol: as §3
Data set [22] in a line: Drug uptake in Hartley guinea pig CSF at 50 mg/kg, po formulated with 40/10/50 PEG/ethanol/H2O after 3 hrs. As to conditions: read-out: Drug uptake. Type of data set: ADME, organism-based, Cavia porcellus, Cerebrospinal fluid. Also on record: dose 50 mg/kg, route oral. Put shortly:
as §1

Data set [23] in a line: Free plasma concentration in Hartley guinea pig at 150 mg/kg, po formulated with 40/10/50 PEG/ethanol/H2O after 3 hrs. As to conditions: in vivo. The format is ADME, organism-based, Cavia porcellus. Also on record: dose 150 mg/kg, route oral. A digest of the protocol: as §2

For the compound `CN1C(=O)C2(CC(C)(C)Oc3ccc(-c4cc(F)cc(Cl)c4)cc32)N=C1N` (racemic), the results for the “Cp(f)” value in data set [1] and in data set [3] were 32 nM and 42 nM, respectively. In [2], the clearance came to 12 mL/min/kg. For the same compound, the CLhep predicted at 1 µM in data set [4] is 15 mL/min/kg. This compound also had a bioavailability in [5] of 79%. The “Drug uptake(free)” value worked out at 7 nM in data set [6] and 3.8 nM in [9]. Moreover, the Kp uu at 4 h in [7] turned out to be 0.22. Also, the Kp uu at 1 h in data set [8] was found to be 0.09.

Consider `CC1(C)Cc2ccc(-c3cncnc3)cc2C2(COC(N)=N2)C1` (racemic), for which the “Cp(f)” value turned out to be 12 nM in data set [1] and 120 nM in data set [3]. In addition, the clearance in [2] stood at 126 mL/min/kg. Besides, the CLhep predicted at 1 µM in data set [4] was 16 mL/min/kg. In [5], the bioavailability amounted to 34%. Besides, the “Drug uptake(free)” value in [6] turned out to be 13 nM; in [9], 120 nM. In addition, the Kp uu at 4 h in [7] is 1.1. Moreover, the Kp uu at 1 h in data set [8] was determined as 1.

`CN1C(=O)[C@]2(CC(C)(C)Cc3ccc(-c4cccnc4F)cc32)N=C1N`: the CLhep predicted at 1 µM in [10] is 60 mL/min/kg; in [11], 12 mL/min/kg; in [4] it was 24 mL/min/kg; in [17] it was 3 mL/min/kg. Also, the concentration at 5 h in data set [12] worked out at 247 nM; in [14] it was 20 nM. In addition, the figures for the “Cp(f)” value in [13] and in [18] were 562 nM and 304 nM, respectively. The “Drug uptake(free)” value in data set [15] amounted to 11 nM. Moreover, in data set [16], the Kp uu at 5 h was determined as 0.037. In addition, in data set [19], the CLint scaled at 1 µM is 26 mL/min/kg.

Consider `CN1C(=O)C2(CC(C)(C)Sc3ccc(-c4cc(F)cc(Cl)c4)cc32)N=C1N` (racemic), for which the “Cp(f)” value in data set [1] was determined as 3.6 nM; in data set [3], 2.2 nM. The compound also gave a clearance in data set [2] of 69 mL/min/kg. Moreover, the CLhep predicted at 1 µM in data set [4] is 47 mL/min/kg. Further, the bioavailability in data set [5] was 52%. Moreover, the “Drug uptake(free)” value is 1.6 nM in data set [6] and 0.7 nM in data set [9]. Besides, the Kp uu at 4 h in data set [7] was found to be 0.46. Further, in data set [8], the Kp uu at 1 h amounted to 0.29.

As to `CC1(C)Cc2ccc(-c3cncnc3)cc2[C@@]2(COC(N)=N2)C1`, the CLhep predicted at 1 µM in [10] is 28 mL/min/kg; in [11], 29 mL/min/kg; in data set [4] it was 23 mL/min/kg; in [17] it was 3 mL/min/kg. Besides, the figures for the concentration at 3 h in data set [20] and in [22] were 5610 nM and 888 nM, respectively. The results for the “Cp(f)” value in data set [21] and in data set [23] were 3019 nM and 6673 nM, respectively. Also, the CLint scaled at 1 µM in [19] is 12 mL/min/kg.

In the case of `CN1C(=O)C2(CC(C)(C)Cc3ccc(-c4cccnc4F)cc32)N=C1N` (racemic), the “Cp(f)” value is on record as 29 nM in data set [1] and 47 nM in data set [3]. The compound further returned a clearance in data set [2] of 67 mL/min/kg. Besides, the CLhep predicted at 1 µM in data set [4] is 59 mL/min/kg. Further, the bioavailability in [5] was determined as 62%. Further, the “Drug uptake(free)” value in [6] turned out to be 5.1 nM; in data set [9] it was 3.7 nM. For the same compound, the Kp uu at 4 h in data set [7] was 0.18. Further, in [8], the Kp uu at 1 h was found to be 0.08.

The bioavailability is dose-corrected exposure relative to a reference, in per cent.
